Experimental data pooled from the literature.
Lines come from different studies, so protocols differ. Converted amounts (≈) assume the structure as drawn.

With `N=C(NCCCCCCNC(=N)NC(=N)Nc1ccc(Cl)cc1)NC(=N)Nc1ccc(Cl)cc1` the IC50 was 5.97 µM (Acanthamoeba castellanii; parasite growth, resazurin; 96 h).
`CCc1cc(Nc2cc(=O)n(CCCCO)c(=O)[nH]2)ccc1C` has an MIC of 32 µg/mL (≈ 101 µM) (Lacticaseibacillus casei; microbial growth, agar dilution; 48 h).
`OC[C@H]1O[C@@H](n2ccc3c(O)ncnc32)[C@H](O)[C@@H]1O` has an IC50 of 36.1 µM (Toxoplasma gondii; parasite growth; human Fibroblast; intracellular).
`O=c1[nH]c(NCc2ccc(Cl)c(Cl)c2)nc2ncn(CCCCCN3CCOCC3)c12` gave an MIC of 16 µg/mL (≈ 34.4 µM) (Lacticaseibacillus casei; microbial growth, agar dilution; 48 h).
With `Cc1nc2sccn2c1C(=O)N1CCN(CCn2cc(-c3ccc(C(C)(C)C)cc3)nn2)CC1` the IC50 was > 128 µM (Mycolicibacterium smegmatis; microbial growth; 72 h).
`COc1cc2[nH]c3cc(Oc4ccc(OC(F)(F)F)cc4)ccc3c(=O)c2cc1F` has an EC50 of 0.00063 µM (Toxoplasma gondii; parasite growth; 72 h, intracellular).
With `CCc1nc(N)nc(N)c1-c1ccc(Cl)cc1` the IC50 was 16.1 µM (Toxoplasma gondii; parasite growth; human Fibroblast; intracellular).
`C[C@@H](c1ncncc1F)[C@](O)(Cn1cncn1)c1ccc(F)cc1F` has an IC50 of 21.6 µM (Acanthamoeba castellanii; parasite growth, resazurin; 7 days).
For `CC(C)(C)C1=CC(=NNC(=O)C2CCCCC2)C=C(C(C)(C)C)C1=O`, the IC50 was > 100 µM (Toxoplasma gondii; parasite growth, fluorescence; 5 days, intracellular).
With `N#Cc1cc(-c2nc3ccccc3s2)c(=O)n(NS(=O)(=O)c2ccccc2)c1N` the IC50 was 110 µg/mL (Human mastadenovirus B; plaque formation; HEp-2).
The IC50 of `Cc1ccc(C(=O)ON=C2C=C(C(C)(C)C)C(=O)C(C(C)(C)C)=C2)cc1` is reported as 13 µM (Toxoplasma gondii; parasite growth, fluorescence; 5 days, intracellular).
For `O=C1C(O)=C([C@H]2CC[C@H](c3ccc(Cl)cc3)CC2)C(=O)c2ccccc21`, the EC50 was 0.0106 µM (Toxoplasma gondii; parasite growth; 72 h, intracellular).
